# Screening results: PubChem, several laboratories
# TPT1 inhibitor = C. albicans TPT1 enzyme inhibition | 300,000 tested, 0.81% active | AID 1962 | recombinant caTPT1, FP RNA substrate dephosphorylation | inhibition, % at 5 µM;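 active means inhibition above the mean of all tested compounds plus 3 SD, set per screening campaign, cut at about 24% in these data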;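 further: plate controls were DMSO alone for no effect and ferristatin control at 100 nM for full effect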
# NadD block = NadD (S. aureus) enzyme inhibition; 360,000 tested, 0.78% active; purified NadD enzyme, colorimetric absorbance read-out; inhibition, % at 20 µM; in the data active means inhibition above about 26%
# Rpn11 inh = Rpn11 (human) deubiquitinase inhibition; 360,000 tested, 0.59% active; human 26S proteasome, Ub4-pepOG fluorescence polarization; 20S core pre-blocked with epoxomicin; AID 588493; inhibition, % at 20 µM; O00487;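 active means inhibition at 20 µM, scaled to each plate's controls, above about 33%, limit read from the data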
# Target sequence (O00487 whole entry, looked up): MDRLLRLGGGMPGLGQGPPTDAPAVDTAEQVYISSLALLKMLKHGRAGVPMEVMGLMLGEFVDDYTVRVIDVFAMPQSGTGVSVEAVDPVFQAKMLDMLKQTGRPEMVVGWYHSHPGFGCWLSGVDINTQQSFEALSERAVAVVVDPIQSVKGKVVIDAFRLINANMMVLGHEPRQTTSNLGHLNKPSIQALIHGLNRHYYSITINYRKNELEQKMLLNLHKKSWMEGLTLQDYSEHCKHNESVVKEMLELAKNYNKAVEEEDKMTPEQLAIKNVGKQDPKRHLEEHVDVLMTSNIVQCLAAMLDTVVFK
# PP1 counter = PP1-alpha (human) inhibition in PP5 counter-screen. P62136. purified PP1alpha, OMFP fluorescence. inhibition, % at 6.7 µM. 320,000 tested, 0.9% active. AID 2235;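 active means inhibition above the mean inhibition of all tested compounds plus 3 SD, computed separately for each screening campaign, cut at about 15% in these data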
# CSN inh = inhibitors of human CSN-mediated cullin deneddylation; inhibition, % at 12.5 µM; 360,000 tested, 0.38% active; Purified CSN, SCF-Nedd8-OG deneddylation, fluorescence polarization;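 active means pattern-corrected inhibition above about 35%, with an unprinted fluorescence ratio check between 0.5 and 1.5, limit read from the data, passing the limit was not always enough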;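 further: 0% = enzyme with substrate and 100% = substrate without enzyme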
# Target sequence (Q92905 whole entry, looked up, one chain of several): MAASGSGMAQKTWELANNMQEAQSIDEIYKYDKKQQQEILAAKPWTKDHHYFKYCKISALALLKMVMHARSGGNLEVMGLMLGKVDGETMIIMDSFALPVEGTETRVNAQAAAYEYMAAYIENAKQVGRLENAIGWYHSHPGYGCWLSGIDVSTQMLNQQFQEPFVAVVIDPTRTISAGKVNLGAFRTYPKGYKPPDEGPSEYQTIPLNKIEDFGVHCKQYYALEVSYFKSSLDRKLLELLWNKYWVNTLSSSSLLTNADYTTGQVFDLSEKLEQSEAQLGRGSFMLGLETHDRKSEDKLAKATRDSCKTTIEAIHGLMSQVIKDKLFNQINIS
#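 Material: human Csn5 produced in HEK293T cells; Input: enzyme 0.24 nM; Reagent: SCFSkp2-Nedd8OG substrate at 10 nM final; Dosing: 12.5 µM compound; Incubation: 90 min reaction at room temperature; Detection: fluorescence polarization of the substrate; Evaluation: % inhibition of substrate cleavage by Csn5; Control set: substrate-only high control, full reaction low control.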
# HNF4A DNA FP = change in binding of human HNF4 alpha to DNA. P41235. HNF4a-FITC DNA binding, fluorescence polarization, 1 h. activity change, % at 10 µM. 360,000 tested, 0.3% active. AID 1224865; in the data active means activity change above about 30%, passing the limit was not always enough
# * = called active by the depositor; . = no result given; + = active, no number; ! = not active in a repeat. Sampled rows, rich in hits. Any-hit rate of the full collection: about 2.7%.
SMILES,TPT1 inhibitor,NadD block,Rpn11 inh,PP1 counter,CSN inh,HNF4A DNA FP
O=C(COC(=O)c1ccc(CO)cc1)Nc1ccc2ccccc2c1,.,9.6,0.9,6.7,-5.0,-0.3
CC(=O)OCC(=O)C1(O)CCC2C3CCC4=CC(=O)CCC4(C)C3(Cl)C(O)CC21C (centres undefined),.,-2.6,-0.8,.,2.8,-5.0
O=C(c1ccccc1F)N(NC(=O)C(O)(c1ccccc1)c1ccccc1)c1ccccc1,-4.2,-5.0,-8.9,17.4*,1.0,-0.1
O=C(O)c1ccccc1C(=O)Nc1cccc([N+](=O)[O-])c1,-0.2,0.6,-5.4,0.8,1.7,0.8
O=C(NCC1CCCO1)c1ccc(Cl)c(S(=O)(=O)N2CCCCC2)c1 (centres undefined),0.7,-4.5,-5.9,-3.7,0.7,1.5
CCCC(NC(=O)Cc1c(C)c2cc3c(C)c(C)oc3c(C)c2oc1=O)C(=O)N[C@@H](Cc1ccccc1)C(=O)O (some centres undefined),1.2,17.7,75.7*,-4.5,32.6,-20.1
COc1ccccc1N1CCN(C(=O)CSc2nc3ccccc3[nH]2)CC1,19.4,13.3,1.5,17.1*,-1.9,-1.8
CCc1ccc2nc(N(CCCN(C)C)C(=O)c3ccc(S(=O)(=O)N4CCc5ccccc5C4)cc3)sc2c1,3.6,7.2,-1.5,17.2*,4.2,1.1
CCN1C(=O)/C(=C/C=C2\C=CN(CC)c3ccccc32)SC1=S,1.8,14.7,7.7,-1.2,4.2,1.5
CC(C)(C)NC(=O)C1(C)CCC(=O)N1C1CCN(Cc2ccccc2)CC1 (centres undefined),.,-4.7,0.9,.,85.7*,1.8
O=C(C[n+]1ccc(CCSc2ccc(F)cc2)cc1)c1ccccc1,14.8,18.0,82.4*,1.2,105.0*,127.9
CC(=O)N=c1c(C#N)cc2c(=O)n3ccccc3nc2n1CCCOC(C)C,-7.5,3.2,3.3,-3.3,-3.8,1.0
O=C(/C=C/c1cc[n+](CC(=O)c2ccc3cccc4c3c2CC4)cc1)c1ccc2cccc3c2c1CC3,49.4*,83.4*,118.7*,46.2*,113.1*,178.3
Cc1ccc2c(c1)C(=O)C(=O)N2CCCOc1ccccc1,2.2,-1.8,7.0,6.9,0.0,-1.7
C=CC[n+]1c(/C=C2\C=Cc3cc(C)ccc3N2CC)ccc2ccccc21,6.0,11.0,16.9,7.3,17.8,37.6*
CN(/N=C\c1ccc(O)c(O)c1)c1nc(-c2ccccc2)cc(-c2ccccc2)n1,-0.3,33.3*,-0.9,1.6,0.9,0.6
O=C(c1[nH]c(C(F)(F)F)nc1-c1ccccc1)N1CCCN(Cc2ccc(F)cc2)CC1,.,4.5,-0.7,.,76.2*,12.2
O=C(O)c1ccccc1-c1c2cc(I)c(=O)c(I)c-2oc2c(I)c(O)c(I)cc12,-51.0,28.5*!,.,11.9,-74.2,-99.2
Cc1cc(N2C(=O)C(O)=C(C(=O)c3cc4ccccc4o3)C2c2ccc(Br)cc2)no1 (centres undefined),18.5,11.5,6.4,25.6*,10.6,-0.6
O=C(Nc1cccc(-c2nc3ncccc3o2)c1)c1sc2ccccc2c1Cl,7.9,-1.1,18.0,0.2,1.4,43.1*
Cc1ccc(NC(=O)c2cc3ccccc3oc2=N)cc1,2.0,1.5,0.8,2.7,-2.6,0.5
O=C(CC1SC(N2CCCC2)=NC1=O)Nc1ccc(C(=O)NCCOc2ccccc2F)cc1 (centres undefined),.,0.4,1.4,.,5.8,-3.0
CC(C)(Oc1ccc(F)cc1)C(=O)OCC(=O)c1ccc(S(C)(=O)=O)cc1,.,-0.3,0.0,.,-0.8,0.3
Cc1cccc(C)c1NC(=O)C(c1ccccc1)n1c(=O)c(-c2ccccc2)nc2ccccc21 (centres undefined),.,.,.,.,2.6,-0.7
CCOC(=O)c1c(NC(=O)CC2Nc3ccccc3NC2=O)sc(C)c1C (centres undefined),6.9,1.3,29.3,-1.9,-0.5,52.5*
SMILES,TPT1 inhibitor,NadD block,Rpn11 inh,PP1 counter,CSN inh,HNF4A DNA FP
Cc1cccc(C)c1NC(=O)C(c1ccc(-c2ccccc2)cc1)n1c(=O)c(-c2ccco2)nc2ccccc21 (centres undefined),.,.,.,.,43.9*,21.2
CSc1nc(-c2ccc(Cl)cc2)c(C#N)c(=O)n1C,2.8,-7.3,-1.5,-1.0,-8.2,-1.6
CCN(CC)C(=O)C1=C(C)N(Cc2ccc(OC)cc2)C(=O)C(CC(=O)NCCc2ccccn2)C1 (centres undefined),.,3.2,1.2,.,85.3*,0.7
Cc1ccc(C)c(S(=O)(=O)N2CCCC2CNC(=O)C(=O)NCC2CCCO2)c1 (centres undefined),-2.3,-3.6,-12.5,-4.2,4.6,33.9*
O=C1CSC(=S)N1/N=C/c1c(F)cccc1F,2.7,16.0,25.5,0.3,0.1,0.2
Cc1ccc(OCCCN2C(=O)C(=O)c3cc(C)ccc32)cc1,0.0,-12.3,2.3,16.6*,0.6,0.1
Cc1cc(C(=O)Nc2sc3c(c2C#N)CCC(C)C3)no1 (centres undefined),-1.3,-4.2,-1.5,-3.3,2.1,2.7
COc1cccc(C(=O)Nc2ccc(-c3nc4ccccc4o3)c(O)c2)c1,5.5,13.0,31.9,15.6*,3.6,-1.9
CC1(C)N=C(N)N=C(N)N1c1ccc(OCCCOc2ccccc2)c(Cl)c1,-0.3,-5.7,4.9,5.0,2.0,49.9*
COc1ccc(C2=NN(c3ccccc3)C(c3ccc(OC)c(OC)c3)C2)cc1 (centres undefined),4.3,-2.2,1.1,-0.1,1.8,7.3
COc1ccc(C(=O)Nc2ccc(-c3nnn(CC(=O)N4CCN(C(=O)c5ccco5)CC4)n3)cc2)cc1,1.7,-0.9,11.5,-0.3,79.9*,7.4
Cc1cc(C(=O)NC2CCCc3ccccc32)c(C)o1 (centres undefined),0.7,-5.2,-1.2,0.1,-4.5,3.8
COc1cc(OC)cc(-c2c(-c3cccs3)c3cc(-c4ccc(SC)cc4)ccc3n2C)c1,.,16.3,13.9,3.3,18.1,11.9
Cc1c(C)c2c(OCC(=O)Nc3cccnc3)cc3c(c2oc1=O)CCC(C)(C)O3,-0.9,3.0,11.4,-3.9,10.9,54.9*
CCOc1cccc(C(=O)N2CCCCC2c2cccnc2)c1 (centres undefined),0.6,-3.3,1.8,16.0*,-1.3,-1.0
COc1cccc(C(=O)NNC(=O)C(=O)Nc2ccc(C)c(Cl)c2)c1,1.1,-1.9,2.4,15.5*,2.3,4.0
COc1cc(NS(=O)(=O)c2ccc(NC(=S)NC(=O)COc3ccccc3OC)cc2)nc(OC)n1,-0.8,10.7,1.3,2.9,-1.5,24.9
